Source: PMC12667952 (bioRxiv, 2025)
Positions count from the first letter of the chain named. Where two headings read alike, the source gives them in different places.

Key:
CCI mice = assay: Cold allodynia; assay type: in vivo, mouse; conditions: control compound gabapentin 100 mg/kg, by 2-hour time point
Method in brief: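 CCI mice tested 14 days after surgery. […] Acetone-evoked cold allodynia scored before surgery, at t = 0 before dosing, and at 0.5, 1, 1.5, 2, 4 and 6 h. Expressed as % of maximal possible responses. Two-way ANOVA with Dunnett's test versus vehicle.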

mice [1] = conditions: 50 mg/kg; cited from earlier work
hGlyT2^D633E [2] = biological target: T1, hGlyT2^D633E (Homo sapiens, UniProt Q9Y345, D633E); assay: Reversibility; assay type: cell-based
T1 sequence (Q9Y345 1-797 D633E): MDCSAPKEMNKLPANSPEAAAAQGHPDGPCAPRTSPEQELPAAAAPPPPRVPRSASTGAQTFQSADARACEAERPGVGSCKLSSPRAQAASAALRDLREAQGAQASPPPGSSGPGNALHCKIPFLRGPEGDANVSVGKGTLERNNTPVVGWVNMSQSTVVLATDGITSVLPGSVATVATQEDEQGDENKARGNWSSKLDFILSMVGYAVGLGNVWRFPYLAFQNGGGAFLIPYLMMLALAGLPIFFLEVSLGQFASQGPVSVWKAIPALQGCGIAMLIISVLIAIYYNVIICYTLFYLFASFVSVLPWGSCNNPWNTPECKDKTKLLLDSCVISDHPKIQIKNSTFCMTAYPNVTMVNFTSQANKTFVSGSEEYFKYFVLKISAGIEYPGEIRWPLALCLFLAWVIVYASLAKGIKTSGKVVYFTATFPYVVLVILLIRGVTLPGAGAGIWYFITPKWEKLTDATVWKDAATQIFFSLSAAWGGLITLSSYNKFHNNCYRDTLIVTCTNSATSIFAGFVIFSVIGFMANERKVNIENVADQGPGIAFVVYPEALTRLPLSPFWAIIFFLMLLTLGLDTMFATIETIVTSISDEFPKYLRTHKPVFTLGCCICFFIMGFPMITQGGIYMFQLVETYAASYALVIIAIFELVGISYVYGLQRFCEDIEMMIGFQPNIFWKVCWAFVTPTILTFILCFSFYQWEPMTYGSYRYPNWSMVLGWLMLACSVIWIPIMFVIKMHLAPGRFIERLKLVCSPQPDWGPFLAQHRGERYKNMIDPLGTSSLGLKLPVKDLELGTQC

hGlyT2^WT [3] = biological target: T2, hGlyT2^WT (Homo sapiens, UniProt Q9Y345); assay: Sodium dependence of inhibition of glycine transport currents; assay type: cell-based; conditions: IC50 at 100 mM Na+, 100 mM Na+, 300 μM glycine
T2 sequence (Q9Y345 1-797): T1 sequence (Q9Y345 1-797 D633E) with E633D

hGlyT2^WT [4] = biological target: T2, hGlyT2^WT; assay type: cell-based
hGlyT2^WT [5] = biological target: T2, hGlyT2^WT; assay: Reversibility; assay type: cell-based
Method in brief: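 Xenopus oocytes injected with 20 ng hGlyT2 WT cRNA and held 3–6 days at 18 °C. Glycine currents recorded by two-electrode voltage clamp at −60 mV. Test compound applied at a single concentration (10 μM maximum), then washed out. Recovery of 30 µM glycine-evoked currents followed to 30 min, normalised to pre-inhibitor current. n ≥ 5 from at least two frogs.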

hGlyT2^W215F [6] = biological target: T3, hGlyT2^W215F (Homo sapiens, UniProt Q9Y345, W215F); assay type: cell-based
T3 sequence (Q9Y345 1-797 W215F): T1 sequence (Q9Y345 1-797 D633E) with W215F, E633D

mice [7] = conditions: 50 mg/kg; cited from earlier work; remark: listed apart in the source
hGlyT2^D633E [8] = biological target: T1, hGlyT2^D633E; assay type: cell-based
hGlyT2^W215F [9] = biological target: T3, hGlyT2^W215F; assay: Reversibility; assay type: cell-based
[10] = cited from earlier work
C57BL/6J mice = assay: Conditioned place preference; assay type: in vivo, mouse; conditions: 10 mg/kg, i.p., positive control
GlyT2 = conditions: read-out: IC50 for GlyT2; cited from earlier work

For `NCC1(CC(=O)O)CCCCC1` [Gabapentin, reference compound], the “Peak reduction of response rate to acetone stimulus” value (CCI mice) was 75%.
In the case of `COc1cc(C(=O)NCC2(N(C)C)CCCC2)cc(OC)c1OCc1ccccc1` [ORG25543, 4-(benzyloxy)-N-{[1-(dimethylamino)cyclopentyl]methyl}-3,5-dimethoxybenzamide, reference compound], the Mechanical allodynia (mice [1]) is given as “reversed mechanical allodynia”, the “Washout of inhibitor from hGlyT2^D633E” value (hGlyT2^D633E [2]) is given as “recovery from ORG25543 within five minutes” and the IC50 (hGlyT2^WT [3]) is given as 17.6 nM. The IC50 (hGlyT2^WT [4]) was 11.4 nM, the “Glycine currents restored, of pre-inhibitor levels” value (hGlyT2^WT [5]; after 30 minutes washout) was 12.5% and the “Reversibility of inhibition (recovery of glycine-induced currents)” value (hGlyT2^WT [5]; washout, hGlyT2^WT) was “minimal restoration of glycine-induced currents 30-minutes post-ORG25543”. For the same compound, the “Decrease in potency of inhibition, W215F versus WT” value (hGlyT2^W215F [6]) was “~three-fold”, the “Side effects coinciding with analgesic dose” value (mice [7]) was “near-complete loss of rotarod performance, seizures and in one case, lethality” and the “Reduction in potency of inhibition, D633E versus WT” value (hGlyT2^D633E [8]) was ~ 14 fold. The “Washout of inhibitor from hGlyT2^W215F” value (hGlyT2^W215F [9]) was “significantly increased the rate of ORG25543 washout” and the “Effects on inflammatory and acute nociceptive pain thresholds” value [10] was “no effects”.
For `CN1CC[C@]23c4c5ccc(O)c4O[C@H]2[C@@H](O)C=C[C@H]3[C@H]1C5` [morphine, reference compound], the “Preference for the paired chamber” value (C57BL/6J mice) was “significant increase in preference for the paired chamber”.
For `CCCCCCCC/C=C\CCCCCCCC(=O)N[C@H](CCCCN)C(=O)O` [oleoyl-D-lysine], the “Effects on inflammatory and acute nociceptive pain thresholds” value [10] is listed as “no effects”.
In the case of `CCCCOc1c(OC)cc(C(=O)NCC2(N(C)C)CCOCC2)cc1OC` [opiranserin], the IC50 (GlyT2) is given as 860 nM.
